Measurements reported in ChEMBL document CHEMBL4414644, “A New Approach of Mitigating CYP3A4 Induction Led to the Discovery of Potent Hepatitis B Virus (HBV) Capsid Inhibitor with Optimal ADMET Profiles” (J Med Chem, 2019).

Key:
[1] = Cytotoxicity in human HepDE19 cells assessed as reduction in cell viability incubated for 5 days by CCK8 assay; format: cell-based
Procedure, shortened: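 HepDE19 cells were grown in DMEM-F12 with 10% FBS, penicillin/streptomycin and 0.5 mg/mL G418, then seeded at 5 × 10^3 cells/well. Compound exposure lasted 5 days. Viability was read with CCK-8 after 2 h at 37 °C, measuring OD450 and OD630. CC50 was the concentration killing 50% of cells; duplicate runs.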

[2] = Induction of CYP3A4 gene expression in cryopreserved human hepatocytes assessed as increase in CYP3A4 mRNA level at 10 uM incubated for 24 hrs by qRT-PCR analysis relative to rifampicin; format: ADME, cell-based
Procedure, shortened: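 Cryopreserved hepatocytes from one human donor were seeded at 1 × 10^6 cells/mL and cultured 24 h in serum-free Williams E. Compounds at 0.1, 1.0 and 10 µM (0.1% DMSO) were added in triplicate for 24 h, with vehicle wells as negative controls. Positive controls were omeprazole for CYP1A2, phenobarbital for CYP2B6 and rifampicin for CYP3A4. mRNA was measured by TaqMan qRT-PCR normalised to PPIA (2^-ΔΔCT) and expressed as % of the positive control.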

SMILES	Activity [2] [%]	CC50 at 120 h [1] [µM]
CCOC(=O)C1=C(CN2CCOC[C@H]2C(=O)O)NC(c2nccs2)=N[C@H]1c1ccc(Cl)c(F)c1		24
CCOC(=O)C1=C(CN2CC(F)(F)C[C@H]2C(=O)O)NC(c2nccs2)=N[C@H]1c1ccc(F)cc1Cl	123	> 100
COC(=O)C1=C(CN2CC(F)(F)C[C@H]2C(=O)O)NC(c2nccs2)=N[C@H]1c1ccc(F)cc1Cl	109	65
COC(=O)C1=C(CN2CC(F)(F)C[C@H]2C(=O)O)NC(c2nccs2)=N[C@H]1c1ccc(F)cc1F	96	> 100

More lines, main results first:

Activity [2] [%]	SMILES	CC50 at 120 h [1] [µM]
26	COC(=O)C1=C(CN2CCOC[C@H]2C(=O)O)NC(c2nccs2)=N[C@H]1c1ccc(Br)c(F)c1	76
173	CCOC(=O)C1=C(CN2CCOC[C@H]2C(=O)O)NC(c2nccs2)=N[C@H]1c1ccc(F)cc1Cl	> 100
72	CCOC(=O)C1=C(CN2CCOC[C@H]2C(=O)O)NC(c2nccs2)=N[C@H]1c1cc(F)c(F)c(F)c1	> 100
94	CCOC(=O)C1=C(CN2CCOC[C@H]2C(=O)O)NC(c2nccs2)=N[C@H]1c1cccc(F)c1	69
36	COC(=O)C1=C(CN2CCOC[C@H]2C(=O)O)NC(c2nccs2)=N[C@H]1c1ccc(F)c(F)c1	> 100
